For orientation: Papp means a coefficient for how fast a substance crosses the barrier.

In data set [1] the test system is Liver microsome. The data set is described as follows: Stability in human liver microsomes assessed as metabolite formation at 8 uM at 37 degC in absence of NADPH and glucose-6-phosphate. In kind it is ADME. The method in brief:
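Negative control. Compound 8 µM with pooled human liver microsomes (45 donors, 0.5 mg protein/ml) in 0.1 M phosphate buffer pH 7.4 with 3 mM MgCl₂, without NADPH and glucose-6-phosphate. 37 °C, 350 rpm. Aliquots taken at 0, 10, 20 and 30 min and quenched in acetonitrile. Parent compound measured by HPLC (UV or fluorescence).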

In data set [2] the test system is Liver microsome. The data set is described as follows: Stability in human liver microsomes assessed as metabolite formation at 8 uM at 37 degC in presence of NADPH and glucose-6-phosphate. The format is ADME. The method in brief: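 Compound 8 µM with pooled human liver microsomes (45 donors, 0.5 mg protein/ml) in 0.1 M phosphate buffer pH 7.4 with 3 mM MgCl₂. Started by adding NADPH (1 mM) and glucose-6-phosphate (3 mM). 37 °C, 350 rpm. Aliquots at 0, 10, 20 and 30 min quenched in acetonitrile. Parent compound measured by HPLC-UV/fluorescence as % remaining; Clint from in vitro t1/2 method, scaled to human hepatic Clint.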
(Liver microsomes are a subcellular fraction often used to study metabolism.)

Data set [3] in a line: Thermodynamic solubility in FaSSIF medium after 24 hrs by UV detection and HPLC method. In kind it is physicochemical. Particulars: read-out: Therm_solubility. The method in brief:
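Excess solid added to FaSSIF (SIF powder in phosphate buffer), shaken 24 h at 175 rpm and 37 °C, then centrifuged at 20,817g for 15 min. Supernatant quantified by HPLC with UV detection. n = 3.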

Data set [4] is described as follows: Apparent permeability in human Caco2 cells. The format is ADME, cell-based. Conditions: Caco-2.

Molecules are shown by their SMILES. Converted amounts (≈) assume the structure as drawn.

In the case of `C=CCOC(=O)c1cccnc1NC12CC3CC(CC(C3)C1)C2`, the Stability result with Liver microsome [1] is reported as “Stable”. Besides, the Drug metabolism entry in the data set with Liver microsome [2] is listed as “metabolite_detected”. Also, in data set [3], the solubility thermodynamic at 24 h is 20.7 µM (≈ 6.47 µg/mL). Besides, the Papp in data set [4] turned out to be 1.2 ×10⁻⁶ cm/s.

`C=CCNC(=O)c1cccnc1NCC=C`: the Stability entry in the data set on Liver microsome [1] and with Liver microsome [2] was “Stable” in each case.

On to `CC(C)CCNC(=O)c1cccnc1NCCC(C)C`, for which the Stability entry in the data set with Liver microsome [1] and with Liver microsome [2] was “Stable” throughout.

Regarding `O=C(NC1CCCCC1)c1cccnc1NC1CCCCC1`, in the data set on Liver microsome [1], the Stability entry is recorded as “Stable”. In addition, the Drug metabolism entry in the data set with Liver microsome [2] was “metabolite_detected”.

For the compound `C=CCn1c(=O)c2cccnc2n(CC=C)c1=O`, the Stability result in the data set with Liver microsome [1] and in the data set with Liver microsome [2] was “Stable” each time.

In the case of `CCCn1c(=O)c2cccnc2n(CCC)c1=O`, the Stability entry in the data set with Liver microsome [1] and with Liver microsome [2] was “Stable” throughout.

Turning to `CC(C)CCn1c(=O)c2cccnc2n(CCC(C)C)c1=O`, the Stability entry with Liver microsome [1] is reported as “Stable”. The Drug metabolism result with Liver microsome [2] is given as “metabolite_detected”.

For the compound `O=c1c2cccnc2n(Cc2ccccc2)c(=O)n1Cc1ccccc1`, the Stability entry in the data set on Liver microsome [1] and in the data set with Liver microsome [2] was “Stable” each time.

Regarding `C=CCNC(=O)c1cccnc1NC(C)(C)CC(C)(C)C`, in the data set with Liver microsome [1], the Stability entry is “Stable”. In addition, the Drug metabolism result with Liver microsome [2] was “metabolite_detected”.

Turning to `C=CCn1c(=O)c2cccnc2n(C2CCCCC2)c1=O`, the Stability entry with Liver microsome [1] and in the data set with Liver microsome [2] was “Stable” throughout.

`COc1ccc2c(c1)c(CC(=O)O)c(C)n2C(=O)c1ccc(Cl)cc1` [INDOMETHACIN]: the Papp in data set [4] stood at 93.3 ×10⁻⁶ cm/s.
